How the values were obtained:
[1] = Cytotoxicity against human SNB75 cells assessed as cell growth at 10^-5 M after 48 hrs by sulforhodamine B assay relative to control; type: functional; settings: SNB-75, 48 h, read-out: Activity
Procedure, shortened: (§1)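 NCI ~60 human tumor cell line one-dose screen covering nine cancer types. Cells were preincubated 24–48 h, then exposed to compound at 10^-5 M for 48 h. SRB protein staining was the endpoint, and growth percent was calculated versus untreated control cells.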

HFL1 [2] = assay: Antifibrotic activity in HFL1 cells assessed as inhibition of cell viability at >1 uM after 48 hrs by sulforhodamine B assay relative to control; type: functional; settings: Homo sapiens, HFL1, 48 h
Procedure, shortened: (§2)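 HFL-1 human fetal lung fibroblasts (DMEM, 10% FCS, passages 14–18) seeded at 8000 cells/well, attached overnight, then exposed to a range of concentrations for 48 h in triplicate. Cells were fixed with TCA and stained with 0.4% SRB, bound dye was solubilized in Tris, and OD was read at 570 nm relative to control.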

HFL1 [3] = assay: Antifibrotic activity in HFL1 cells assessed as inhibition of cell viability after 48 hrs by sulforhodamine B assay; type: functional, cell-based; settings: Homo sapiens, HFL1, 48 h; procedure, shortened: as §2
MDA-MB-435 = assay: Cytotoxicity against human MDA-MB-435 cells assessed as cell growth at 10^-5 M after 48 hrs by sulforhodamine B assay relative to control; type: functional; settings: MDA-MB-435, 48 h, read-out: Activity; procedure, shortened: as §1
[4] = Cytotoxicity against human NCI60 cells assessed as cell growth at 10^-5 M after 48 hrs by sulforhodamine B assay relative to control; type: functional; settings: NCI60, 48 h, read-out: Activity; procedure, shortened: as §1
[5] = Cytotoxicity against human SF295 cells assessed as cell growth at 10^-5 M after 48 hrs by sulforhodamine B assay relative to control; type: functional; settings: SF-295, 48 h, read-out: Activity; procedure, shortened: as §1
[6] = Cytotoxicity against human MOLT4 cells assessed as cell growth at 10^-5 M after 48 hrs by sulforhodamine B assay relative to control; type: functional; settings: MOLT-4, 48 h, read-out: Activity; procedure, shortened: as §1
[7] = Cytotoxicity against human UO31 cells assessed as cell growth at 10^-5 M after 48 hrs by sulforhodamine B assay relative to control; type: functional; settings: UO-31, 48 h, read-out: Activity; procedure, shortened: as §1
NCI-H522 = assay: Cytotoxicity against human NCI-H522 cells assessed as cell growth at 10^-5 M after 48 hrs by sulforhodamine B assay relative to control; type: functional; settings: NCI-H522, 48 h, read-out: Activity; procedure, shortened: as §1
[8] = Antioxidant activity assessed as inhibition of superoxide anion generation measured for 3 mins by nitro blue tetrazolium assay; type: physicochemical
Procedure, shortened: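 Cell-free superoxide generated by xanthine (1 mM) and xanthine oxidase (0.11 U/mL), with NBT (50 µM) as detector. Compounds in DMSO were tested up to 10 µM, with DMSO held at 0.1%. NBT reduction rate (dA560/dt) was read spectrophotometrically over 3 min from the linear part.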

[9] = Cytotoxicity against human RPMI8226 cells assessed as cell growth at 10^-5 M after 48 hrs by sulforhodamine B assay relative to control; type: functional; settings: RPMI-8226, 48 h, read-out: Activity; procedure, shortened: as §1

| IC50 [8] | Emax ([8]; 0.05 h) | SMILES | growth at 10 µM [1] | Emax (HFL1 [2]) | IC50 (HFL1 [3]) | growth at 10 µM (MDA-MB-435) | growth at 10 µM [4] | growth at 10 µM [5] | growth at 10 µM [6] | growth at 10 µM [7] | growth at 10 µM (NCI-H522) | growth at 10 µM [9] |
| --- | --- | --- | --- | --- | --- | --- | --- | --- | --- | --- | --- | --- |
| – | – | COc1ccc(-c2nnc(NC3=NC(=O)/C(=C/c4ccc(N(C)C)cc4)S3)o2)cc1 | 60.4% | 52.4% | 150 nM | 47.8% | 92.8% | 69.8% | – | – | – | – |
| 350 nM | 71.7% | CN(C1=NC(=O)/C(=C2/C(=O)Nc3ccccc32)S1)c1ccc(O)cc1 | – | 27.3% | 1780 nM | – | 85.6% | – | 60.2% | 21.4% | 65.2% | 55.2% |

From ChEMBL document CHEMBL3779799, “Antifibrotic and anticancer action of 5-ene amino/iminothiazolidinones” (Eur J Med Chem, 2016)
